Hits are enriched below; roughly 2% of the tested compounds scored in any of these assays.
PglD inh – inhibitors of Campylobacter jejuni PglD acetyltransferase. purified PglD enzyme, DTNB colorimetric CoA detection. inhibition, % at 12.5 µM. actives 0.098% (n = 360,000); in the data active means inhibition above about 16%, passing the limit was not always enough; inconclusive means no clear call, values can overlap the other calls
E-sel inducer – induces E-selectin expression in human endothelial cells | P16581 | HUVEC E-selectin immunofluorescence imaging; normalized: neutral wells 0, TNF-alpha wells 100 | activation, % at 7.58 µM | actives 0.37% (n = 260,000) | AID 686992;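 active means mean E-selectin-positive cell signal at least 10% of the positive control, reached in at least 60% of replicates, without over 20% cell loss; inconclusive means no rule given, readout overlaps actives, possibly toxicity-flagged; inactive means the rest, including those meeting only one limit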
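System: HUVEC / Compound: single concentration / Signal: immunofluorescence imaging / Read-out: percent E-selectin-positive cells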
RAD54 branch – blocks human RAD54 Holliday junction branch migration | inhibition, % at 10.4 µM | actives 0.14% (n = 360,000) | FAM/BHQ fluorescence | AID 602329;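 active means mean normalized replicate activity at least 40 and at least half of replicates scoring 40 or more; inconclusive means only one of the two criteria met; inactive means mean below 40 and under half of replicates reaching 40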;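 further: 0% = median of neutral control wells and 100% = median of positive control wells; inhibitors cause a drop in the FAM fluorescence signal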
RAD52 inh – inhibitors of human RAD52 DNA annealing; P43351; recombinant RAD52 DNA annealing, FRET fluorescence; inhibition, % at 18.7 µM; actives 0.46% (n = 360,000); AID 651710;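 active means every replicate showing at least 50% inhibition; inconclusive means mean inhibition at least 50% but not in every replicate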
Target sequence (P43351 whole entry, looked up): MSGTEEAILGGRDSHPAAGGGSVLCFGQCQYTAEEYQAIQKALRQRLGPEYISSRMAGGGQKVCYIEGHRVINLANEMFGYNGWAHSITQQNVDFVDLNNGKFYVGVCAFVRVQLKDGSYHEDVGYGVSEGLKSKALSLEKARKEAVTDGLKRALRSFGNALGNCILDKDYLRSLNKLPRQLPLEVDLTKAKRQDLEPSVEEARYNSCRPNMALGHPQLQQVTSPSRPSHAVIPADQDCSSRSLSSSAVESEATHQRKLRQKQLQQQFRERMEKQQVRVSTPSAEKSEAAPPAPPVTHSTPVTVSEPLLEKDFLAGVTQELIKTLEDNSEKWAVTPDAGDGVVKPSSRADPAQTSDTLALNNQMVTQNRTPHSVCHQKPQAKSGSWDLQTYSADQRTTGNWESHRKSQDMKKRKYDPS
XiGFP reactiv – X-chromosome reactivation activator; actives 0.055% (n = 360,000); AID 743238; activation, % at 7.58 µM; XiGFP mouse fibroblasts, % GFP-positive cells imaging, 3 d; cells co-treated with 5-aza-dC sensitizer; scaled so ellipticine positive control = 100%;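 active means mean normalized replicate activation at least 10% and every replicate at or above 10%; inconclusive means only one of the two criteria met; inactive means mean below 10% and not all replicates reach 10%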;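 further: 0% = median of on-plate neutral control wells and 100% = ellipticine 6 µM median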
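System: XiGFP fibroblasts, SV40-immortalized. Medium: DMEM plus 5-aza-dC sensitizer. Doses: single point. Timing: 3 d treatment, 15 min room-temperature fixation. Control set: ellipticine 6 µM.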
Ecoli rRNA inh – selective bacterial rRNA inhibition in E. coli | E. coli WT GFP vs humanized-ribosome RFP mutants, fluorescence, 24 h; hits give low values; DMSO median 0, no signal -100 | GFP signal change (wild-type ribosome), % (no concentration beside the values) | actives 1.6% (n = 350,000);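 active means significant combined selectivity score with lowered wild-type GFP, culture density cut under 30%, mutant RFP and density less affected; inactive means any of these conditions unmet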
AID977621 – growth inhibition of wild-type GFP E. coli, dose response, H69 mutant RFP, cherry-pick; shares compounds with Ecoli rRNA inh; E. coli wild-type GFP strain growth, fluorescence, 24 h; activity change, negative = inhibition at 50 µM; 1,900 tested, under 10 active;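 active means Wild-type ribosome reporter drop at least double the humanized mutant ribosome reporter drop, growth loss under a set limit; inconclusive means no clear call, values can overlap the other calls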;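 further: wild-type GFP and H69 mutant RFP strains grown together 50/50 in each well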
AID977628 – E. coli growth inhibition, wild-type GFP versus h24 humanized RFP strain, dose response, h24 mutant RFP vs wild-type GFP, cherry-pick. shares compounds with Ecoli rRNA inh. E. coli WT GFP strain growth, fluorescence, 24 h. activity change, negative = inhibition at 50 µM. 1,900 tested, under 10 active;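 active means compound lowering the normal-ribosome reporter at least twice as much as the humanized-ribosome reporter, growth loss under a set limit; inconclusive means no clear call, values can overlap the other calls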;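 further: wild-type GFP and h24 humanized RFP strains co-cultured 1 to 1 per well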
The depositor's hits bear a star; ? = inconclusive; · = no result given.

SMILES	PglD inh	E-sel inducer	RAD54 branch	RAD52 inh	XiGFP reactiv	Ecoli rRNA inh	AID977621	AID977628
COc1ccc(NC(=O)c2nc[nH]c2C(=O)N(C)Cc2ccccc2)cc1	6	0	-5	-11	0	-19*	?	·
O=S(=O)(c1cccc(-c2csc(-c3cccnc3)n2)c1)N1CCCCC1	5	·	-20	·	·	·	·	·
C[C@@H]1CN(C)C(=O)c2cccc(NS(C)(=O)=O)c2O[C@@H]1CN(C)S(C)(=O)=O	·	·	·	·	0	0	·	·
C[C@H](CO)N1C[C@H](C)[C@H](CN(C)Cc2ccccc2)Oc2c(NC(=O)C3CCCCC3)cccc2C1=O	4	0	-9	13	0	0	·	·
NC(=O)c1sc2nnc(-c3ccccc3)c(-c3ccccc3)c2c1N	5	0	-4	-105	0	-29*	·	-8.1
Cc1nn(CC(=O)c2ccc(Br)s2)c(C)c1[N+](=O)[O-]	-3	·	13	-110	0	-21*	5.2	-4.5
COC(=O)c1ccc(CSc2nc3ccccc3s2)o1	-5	·	3	-19	·	-33*	11	-2.9
COC(=O)CNC(=O)COC(=O)c1ccc(Cl)nc1	8	8	10	2	0	-19*	-8.5	-5.9
CNC(=O)C[C@H]1CC[C@@H]2[C@H](COc3ccc(NC(=O)c4cc(F)cc(F)c4)cc3C(=O)N2C)O1	-3	0	5	11	0	3	·	·
COc1ccc(NC(=O)N(C)C[C@H]2Oc3ccc(NC(=O)c4ccncc4)cc3CC(=O)N([C@@H](C)CO)C[C@H]2C)cc1	-1	17	-3	9	0	4	·	·
Cc1cc(NCc2ccccn2)n2nc(C)c(-c3ccccc3)c2n1	·	3	·	-14	0	-47*	-4.5	?
c1coc(CSc2ncnc3c2oc2ccccc23)c1	-5	·	13	-31	0	-23*	-6.3	-5.5
Cc1cccc(C2NC(c3cccc(C)c3)C(C)C(=O)C2C)c1 (stereo unspecified)	-5	·	2	-2	0	-11	·	·
Cn1c(=O)c([N+](=O)[O-])c(NCCc2ccccc2)c2ccccc21	2	·	1	·	0	·	·	·
COc1ccc(CN2C(=O)CC(Cc3cc(C)cc(C)c3)C2=O)cc1OC (stereo unspecified)	·	-2	·	-10	0	-20*	-7.8	·
C/C=C/c1ccc2c(c1)[C@H]1[C@H](CCN1S(=O)(=O)c1ccc(C)cc1)[C@H](CO)N2	0	0	1	-26	0	-9	·	·
C/C(=N/NC(=O)c1cc(C)[nH]n1)c1ccco1	·	7	·	-11	0	17	·	·
O=C(C[C@H]1CC[C@H]2[C@@H](COC[C@H](O)CN2C(=O)C2CCOCC2)O1)NCc1ccncc1	1	0	-6	-60	0	12	·	·
O=C(C1CCOCC1)N1CC(=O)N2[C@H](C1)[C@H](c1ccc(C#CC3CCCC3)cc1)[C@@H]2CO	·	-1	·	-6	0	6	·	·
COc1cccc(NC(=O)c2ccc(-c3ccc([N+](=O)[O-])cc3)o2)c1	·	·	·	-46	0	-28*	-23	·
O=[N+]([O-])c1cncc([N+](=O)[O-])c1Nc1cccc(O)c1	5	·	5	-6	0	-26*	·	-11
CC(C)(C)Nc1c2ccccc2nc2ccccc12	-9	0	33	19	0	-5	·	·
Cc1cccc(Nc2nc(N)c([N+](=O)[O-])c(NCc3ccccc3)n2)c1	1	·	2	-14	0	-14	·	·
Cc1ccc(-c2ccc3c(c2)O[C@@H](CN(C)Cc2cccnc2)[C@H](C)CN([C@H](C)CO)S3(=O)=O)cc1	1	0	0	-5	-1	-18	·	·
COc1cccc(C(=O)NC(C)c2ccc(Br)cc2)c1 (stereo unspecified)	·	-1	·	-8	1	-27*	-15	-11
SMILES	PglD inh	E-sel inducer	RAD54 branch	RAD52 inh	XiGFP reactiv	Ecoli rRNA inh	AID977621	AID977628
COc1ccc(-c2csc(NC(=O)c3ccoc3C)n2)cc1	·	1	·	-21	0	-25*	·	-7.2
O=S(=O)(Nc1ccc(-c2cnco2)cc1)c1ccccc1	·	7	·	-2	0	-25*	-11	·
S=C1SCN(Cc2cccnc2)CN1Cc1cccnc1	·	·	·	-8	0	-29*	-15	-22
O=C(C[C@@H]1CC[C@@H]2[C@H](COC[C@@H](O)CN2C(=O)c2ccc3c(c2)OCO3)O1)NCCN1CCCC1	·	0	·	-26	0	3	·	·
Cc1ccoc1C(=O)Nc1ccc2ccccc2c1	-1	1	2	2	0	-20*	-5.7	·
O=S(=O)(NC1c2cccc3cccc(c23)C1Sc1ncccn1)c1ccccc1 (stereo unspecified)	·	0	·	-14	0	-24*	-7.5	?
CO[C@@H]1CN(C)C(=O)c2ccc(NS(=O)(=O)CC(F)(F)F)cc2OC[C@H](C)N(Cc2nccs2)C[C@H]1C	0	0	-7	6	0	1	·	·
COc1ccc(C#Cc2ccc3c(c2)[C@@H]2[C@@H](CCN2Cc2nccs2)[C@@H](CO)N3)cc1	3	0	1	·	1	-22*	·	?
Cc1ccc(NC(=O)c2ccccc2OCc2ccc([N+](=O)[O-])cc2)nc1	·	·	·	-5	0	3	·	·
O=C(Nc1ccc2nc(-c3cccnc3)[nH]c2c1)c1ccco1	·	0	8	6	0	-31*	-13	·
C[C@@H]1CN([C@H](C)CO)C(=O)c2cc(NS(=O)(=O)c3cccs3)ccc2O[C@@H]1CN(C)S(C)(=O)=O	-3	-6	4	-2	0	-1	·	·

Screening results as filed in PubChem.
